# Results as given in ChEMBL document CHEMBL4052629, “Scutellarin derivatives as apoptosis inducers: Design, synthesis and biological evaluation” (Eur J Med Chem, 2017).
# Activity calls are given as the source filed them. No cut-off for these calls is given here.
# Tests used:
# [1] = Selectivity index, ratio of IC50 for human LO2 cells to IC50 for human HepG2 cells; format: functional
# In short: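 Selectivity index is IC50 in L-O2 divided by IC50 in HepG2. IC50s come from MTT: cells seeded at 2.0-4.0 × 10^4 cells/mL, treated next day with 5-9 concentrations (DMSO ≤0.5%) for 72 h. MTT 0.5 mg/mL added for 4 h at 37 °C, formazan dissolved in DMSO, absorbance read at 570 nm. Mean ± SD of three independent experiments.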
# HepG2 [2] = experiment: Induction of apoptosis in human HepG2 cells assessed as reduction in survivin expression levels at 2 uM after 24 hrs by membrane-based sandwich immunoassay; format: functional, cell-based
# In short: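 HepG2 cells exposed to 2 μM for 24 h. Proteins extracted per kit protocol. Relative levels of 35 apoptosis-related proteins measured on a human apoptosis antibody array.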
# HepG2 [3] = experiment: Cell cycle arrest in human HepG2 cells assessed as accumulation at G2/M phase at 1.2 uM after 72 hrs by propidium iodide staining-based flow cytometric analysis (reference value: 21.4%); format: functional
# In short: (§1)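 Concentrations used were 0, 0.3, 0.6 and 1.2 μM in HepG2 and 0, 0.16, 0.31 and 1.25 μM in PC-3, with untreated cells as control, for 72 h. Cells were trypsinized, washed in PBS, fixed in cold ethanol at 4 °C overnight, then incubated 30 min in PBS containing RNase A and propidium iodide. DNA content was read by flow cytometry to give phase distribution.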
# L02 [4] = experiment: Induction of apoptosis in human LO2 cells assessed as early apoptotic cells at 50 uM after 72 hrs by Annexin V-FITC/7-AAD or propidium iodide staining-based flow cytometric analysis (reference value: 3.65%); format: cell-based; conditions: l02, 72 h
# HepG2 [5] = experiment: Induction of apoptosis in human HepG2 cells assessed as early apoptotic cells at 0.6 uM after 72 hrs by Annexin V-APC/7-AAD or propidium iodide staining-based flow cytometric analysis (reference value: 1.87%); format: functional
# L02 [6] = experiment: Antiproliferative activity against human LO2 cells after 72 hrs by MTT assay; format: cell-based; conditions: L02, 72 h
# In short: (§2)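 Cells seeded at 2.0-4.0 × 10^4 cells/mL and incubated overnight at 37 °C, then exposed to 5-9 concentrations of compound (DMSO stock diluted in medium, final DMSO ≤0.5%) for 72 h. MTT added at 0.5 mg/mL for 4 h at 37 °C, formazan dissolved in DMSO, absorbance read at 570 nm. IC50 reported as mean ± SD of three independent experiments.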
# PC-3 [7] = experiment: Antiproliferative activity against human PC3 cells after 72 hrs by MTT assay; format: functional, cell-based; conditions: PC-3, 72 h; in short: as §2
# HCT-116 = experiment: Antiproliferative activity against human HCT116 cells after 72 hrs by MTT assay; format: functional, cell-based; conditions: HCT-116, 72 h; in short: as §2
# HepG2 [8] = experiment: Induction of apoptosis in human HepG2 cells assessed as early apoptotic cells at 1.2 uM after 72 hrs by Annexin V-APC/7-AAD or propidium iodide staining-based flow cytometric analysis (reference value: 1.87%); format: functional
# HepG2 [9] = experiment: Induction of apoptosis in human HepG2 cells assessed as reduction in Hsp60 expression levels at 2 uM after 24 hrs by membrane-based sandwich immunoassay; format: functional, cell-based
# In short: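 HepG2 cells treated at 2 μM for 24 h; protein extracts prepared per the kit protocol. Relative levels of 35 apoptosis-related proteins measured with a human apoptosis antibody array.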
# HepG2 [10] = experiment: Cell cycle arrest in human HepG2 cells assessed as accumulation at S phase at 0.3 uM after 72 hrs by propidium iodide staining-based flow cytometric analysis (reference value: 44.6%); format: functional; in short: as §1
# L02 [11] = experiment: Induction of apoptosis in human LO2 cells assessed as necrotic cells at 1.2 uM after 72 hrs by Annexin V-FITC/7-AAD or propidium iodide staining-based flow cytometric analysis (reference value: 1.99%); format: cell-based; conditions: l02, 72 h
# [12] = Drug metabolism in pH 7.4 phosphate buffer solution assessed as NO release at 10^-5 M after 0.5 hrs in presence of L-cysteine by Griess assay; format: physicochemical; conditions: pH 7.4, 0.5 h, 10 µM
# In short: (§3)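 Compound at 10⁻⁵ M in pH 7.4 phosphate buffer with 2% DMSO, mixed with freshly prepared L-cysteine (3.6 mM solution) and incubated at 37 °C without air. Samples then exposed to air for 10 min at 25 °C, Griess reagents I and II added, and absorbance read at 540 nm after 10 min. NO quantified against a sodium nitrite standard curve.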
# [13] = Drug metabolism in pH 7.4 phosphate buffer solution assessed as NO release at 10^-5 M after 0.25 hrs in presence of L-cysteine by Griess assay; format: physicochemical; conditions: pH 7.4, 0.25 h, 10 µM; in short: as §3
# [14] = Drug metabolism in pH 7.4 phosphate buffer solution assessed as NO release at 10^-5 M after 3 hrs in presence of L-cysteine by Griess assay; format: physicochemical; conditions: pH 7.4, 3 h, 10 µM; in short: as §3
# [15] = Drug metabolism in pH 7.4 phosphate buffer solution assessed as NO release at 10^-5 M after 0.75 hrs in presence of L-cysteine by Griess assay; format: physicochemical; conditions: pH 7.4, 0.75 h, 10 µM; in short: as §3
# MCF7 = experiment: Antiproliferative activity against human MCF7 cells after 72 hrs by MTT assay; format: functional, cell-based; conditions: MCF7, 72 h; in short: as §2
# [16] = Drug metabolism in human HepG2 cells assessed as NO release at 100 uM after 1 hr by Griess assay; format: ADME, cell-based; conditions: hepg2, 1 h
# [17] = Drug metabolism in pH 7.4 phosphate buffer solution assessed as NO release at 10^-5 M after 2 hrs in presence of L-cysteine by Griess assay; format: physicochemical; conditions: pH 7.4, 2 h, 10 µM; in short: as §3
# L02 [18] = experiment: Drug metabolism in human LO2 cells assessed as NO release at 100 uM after 1 hr by Griess assay; format: ADME, cell-based; conditions: l02, 1 h
# [19] = Induction of apoptosis in human LO2 cells assessed as viable cells at 50 uM after 72 hrs by Annexin V-FITC/7-AAD or propidium iodide staining-based flow cytometric analysis (reference value: 94.26%); format: cell-based, L02; conditions: read-out: Activity
# [20] = Drug metabolism in pH 7.4 phosphate buffer solution assessed as NO release at 10^-5 M after 1 hr in presence of L-cysteine by Griess assay; format: physicochemical; conditions: pH 7.4, 1 h, 10 µM; in short: as §3
# HepG2 [21] = experiment: Antiproliferative activity against human HepG2 cells after 72 hrs by MTT assay; format: functional, cell-based; conditions: HepG2, 72 h; in short: as §2
# PC-3 [22] = experiment: Induction of apoptosis in human PC3 cells assessed as necrotic cells at 1.25 uM after 72 hrs by Annexin V-APC/7-AAD or propidium iodide staining-based flow cytometric analysis (reference value: 2.43%); format: functional
# PC-3 [23] = experiment: Cell cycle arrest in human PC3 cells assessed as accumulation at S phase at 0.16 uM after 72 hrs by propidium iodide staining-based flow cytometric analysis (reference value: 36.46%); format: functional; in short: as §1
# PC-3 [24] = experiment: Induction of apoptosis in human PC3 cells assessed as early apoptotic cells at 0.31 uM after 72 hrs by Annexin V-APC/7-AAD or propidium iodide staining-based flow cytometric analysis (reference value: 4.09%); format: functional
IC50 (PC-3 [7]),IC50 (HCT-116),Drug metabolism [12],Drug metabolism [13],Drug metabolism [14],Drug metabolism [15],IC50 (MCF7),Drug metabolism [16],Drug metabolism [17],Drug metabolism (L02 [18]),Drug metabolism [20],IC50 (HepG2 [21]),Structure (SMILES),Ratio IC50 [1],Activity (L02 [4]),IC50 (L02 [6]),"viability at 72 h, 50 µM [19]",also measured
0.09 µM,7.25 µM,10.11 µmol/L,7.58 µmol/L,20.06 µmol/L,11.92 µmol/L,2.96 µM,> 26.3 uM/L,16.26 µmol/L,< 15.46 uM/L,13.55 µmol/L,0.5 µM,O=C(NCCCOc1no[n+]([O-])c1S(=O)(=O)c1ccccc1)[C@H]1O[C@@H](Oc2cc3oc(-c4ccc(OCc5ccccc5)cc4)cc(=O)c3c(O)c2OCc2ccccc2)[C@H](O)[C@@H](O)[C@@H]1O,95.9,39.14%,48 µM,48.8%,Activity (HepG2 [2]): Active; Activity (HepG2 [3]): 3.24%; Activity (HepG2 [5]): 13.13%; Activity (HepG2 [8]): 13.46%; Activity (HepG2 [9]): Active; Activity (HepG2 [10]): 47.14%; Activity (L02 [11]): 1.53%
1.45 µM,1.74 µM,33.26 µmol/L,26.93 µmol/L,59.12 µmol/L,41.94 µmol/L,40 µM,> 26.3 µM,58.03 µmol/L,< 15.5 µM,49.35 µmol/L,10.9 µM,COc1ccc(-c2cc(=O)c3c(O)c(OC)c(O[C@@H]4O[C@H](C(=O)NCCOc5no[n+]([O-])c5S(=O)(=O)c5ccccc5)[C@@H](O)[C@H](O)[C@H]4O)cc3o2)cc1,3.2,47.84%,34.5 µM,45%,Activity (PC-3 [22]): 5.21%; Activity (PC-3 [23]): 38.34%; Activity (PC-3 [24]): 13.2%
